Test results taken from the RNAGym collection of RNA variant scans (doi:10.1038/s41586-018-0170-7).

B1: tRNA (parent)
chain: GUUCCGUUGGCGUAAUGGUAACGCGUCUCCCUCCUAAGGAGAAGACUGCGGGUUCGAGUCCCGUACGGAACG

Variants of: B1
Test: yeast fitness, log relative to wild type (ln ratio); higher = fitter; tRNA-Arg(CCU), competitive growth, 37 C, 1 M NaCl
In short: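 Two independent transformations put a combinatorial tRNA-Arg(CCU) variant library on a HIS3 centromeric plasmid into BY4742 lacking the chromosomal gene. Pools were grown in SC-HIS at 30 °C for 4 generations, then in SC-HIS 1M NaCl at 37 °C for ~6.5 generations (~26.5 h), with three outputs taken per input. Fitness compares a genotype's generations with the wild type's as a natural log ratio. Those generations are OD-scaled log2 output/input frequencies, inverse-variance weighted across replicates, from 125 bp paired-end Illumina counts.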

In order of rising “yeast fitness (ln)” value:
1. G1A G6U C27U A43C C46U C66U A70G C71U  -0.596
2. G1A U2G G6A C27U A43C C66U A69G A70G C71U  -0.563
3. U2C G6U C27U A43C A69G A70U C71U  -0.513
4. G1A U2G G6U C27U A43C C46U C66U A69G A70G C71U  -0.475
5. G1A U2G C27U A43C C66U C71U  -0.452
6. U2C G6U C27U A43C C66A A69G A70U C71U  -0.398
7. G1A U2G G6U C27U A43C C46U A69G C71U  -0.39
8. G1A G6U C27U C66U C71U  -0.389
9. U2G G6A A43C C46U C66A A69G A70U C71U  -0.381
10. U2C A43C C46U C66A A69G A70U C71U  -0.374
11. G6U C27U C66U A70G C71U  -0.37
12. G1A C27U A43C C66A A70G C71U  -0.35
13. U2G C46U C66U A69G A70U C71U  -0.349
14. G6U C27U A43C C46U A69G C71U  -0.339
15. G1A U2G G6A C66U A69G A70U  -0.334
16. U2C C27U A43C C66U A69G A70G  -0.332
17. G1A U2G C27U A43C C46U C66A A69G C71U  -0.315
18. U2G G6U A43C C46U C66A A69G A70U C71U  -0.313
19. G6A A43C C46U C66A A70U C71U  -0.312
20. G1A U2C G6A A43C C66U A69G A70G  -0.309
21. G1A G6U A43C C46U C66U A69G A70U  -0.305
22. G1A U2G C27U A43C C46U C66U A69G A70G C71U  -0.3
23. U2G G6A C27U A43C C46U C66U A69G A70U  -0.292
24. G6U A43C C66A A70U C71U  -0.29
25. U2C G6U C27U C46U C66A A70U  -0.29
26. G1A U2C G6U C27U A43C A69G A70U C71U  -0.282
27. G1A U2G C27U A43C C66A A69G A70G  -0.27
28. G1A U2C G6U C27U A43C C46U A69G A70G C71U  -0.267
29. U2C C27U A43C A69G A70U C71U  -0.266
30. G6A A69G A70G C71U  -0.263
31. U2G G6U C27U A43C C46U C66U  -0.262
32. G1A G6A C46U A69G A70U C71U  -0.256
33. G1A G6U A43C A70U  -0.247
34. G1A U2G C66U A69G A70G  -0.243
35. G1A U2G A43C C46U C66A A69G A70G C71U  -0.24
36. U2G G6U C27U C46U C66U A69G A70U  -0.238
37. G1A G6U C27U C46U C66U A70G  -0.234
38. G6A C71U  -0.23
39. C27U A69G A70G C71U  -0.223
40. G6U A70G  -0.221
41. U2G G6A C27U A43C C46U A69G C71U  -0.22
42. G1A C27U C46U C66U  -0.215
43. U2G C27U C66U A69G A70U  -0.212
44. C27U A43C C46U A69G C71U  -0.207
45. G1A U2G C27U C46U A69G A70U  -0.207
46. G6U C27U C46U C71U  -0.205
47. U2G G6A C27U A43C C66A C71U  -0.2
48. G1A U2G C27U C46U C66A A70G  -0.195
49. U2G G6A A43C C66A A70G  -0.187
50. U2C G6A C46U C66U A70U C71U  -0.183
51. U2C G6U C27U C46U C66U C71U  -0.183
52. U2C G6A A43C A69G C71U  -0.179
53. G1A C27U C66U A70G  -0.176
54. U2C C27U A69G A70U  -0.175
55. G1A G6U A43C C46U C71U  -0.174
56. U2G G6A C27U C46U A69G A70G  -0.174
57. U2G G6U C27U C66A C71U  -0.168
58. G6A C27U A43C C46U A69G A70U  -0.16
59. G6U A70G C71U  -0.153
60. U2G C66A A69G A70G C71U  -0.152
61. G1A U2C G6U C27U A43C C46U A70U  -0.151
62. U2G C66U A69G A70G  -0.151
63. U2C G6U C27U C71U  -0.147
64. G1A G6A A43C C46U C66A A70U  -0.143
65. G1A U2C G6U C27U A43C A70U  -0.14
66. U2G G6A C66A C71U  -0.139
67. U2C G6A C27U C46U C66U  -0.136
68. G1A U2G A43C C46U C66A A70U  -0.125
69. G1A U2C G6U C27U A43C C46U C66A A70U C71U  -0.124
70. A43C C46U C66U C71U  -0.115
71. U2G G6A C46U A69G A70G  -0.115
72. C27U A43C A70G C71U  -0.112
73. G6A C27U C66A A70U  -0.107
74. U2C G6A A43C C66U A69G A70G C71U  -0.072
75. U2G G6A A43C C46U C66U A69G A70U  -0.0409
76. A43C C71U  -0.038
77. U2C C27U A43C C46U  -0.0298
78. U2C C27U C46U A69G A70G  -0.0283
79. U2C G6U C46U A70G C71U  -0.0274
80. G1A U2C G6A C46U A70G C71U  -0.00868
81. U2C G6U C66A A70U  0.0021
82. G6A C46U C66U  0.00319
83. G6U C46U C66A  0.00404
